A short description of data set [1]: Biodistribution in BPRα tumor-bearing mice. As to conditions: both, C57BL/6, mouse, iv, 7.4 MBq, total radioactivity. The data set is classed as in vivo, C57BL/6 mice. Put shortly:
(§1)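 Male and female C57BL/6 mice (4–6 weeks old) carried s.c. right-flank tumours from 5 x 10^5 cells in an equal volume of Matrigel. They received 7.4 MBq radiotracer (57.2 MBq/nmol) via lateral tail vein and were euthanised right after 24 h imaging (n=6; 3m/3f). Tissues and tumour were weighed and γ-counted. %IA/g was decay-corrected against an injected-dose standard.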

Data set [2] relates to B16F10 melanoma cells (VLA-4+). Conditions: previously reported; cited from earlier work.
For a further data set, the system named is s.c. BPR and BPRα tumors. The experiment in a line: PET/CT imaging of BPR and BPRα tumor models. The format is in vivo, C57BL/6 mice. Put shortly: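 Mice bore s.c. flank tumours (5 x 10^5 cells plus Matrigel; n=9 per line, 3m/6f) and received 7.4 MBq radiotracer i.v. (57.2 MBq/nmol). Under 2% isoflurane, static 10-min PET/CT scans were taken at 4 and 24 h and reconstructed by OSEM-3D. ROIs were drawn on CT. SUV = activity concentration x body weight/injected dose. Tumour-to-muscle SUV ratios were derived.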

For data set [3] the following is noted: previously demonstrated, cited from earlier work.
The target of data set [4] is VLA-4 (integrin α4β1) on BPRα cells (Mus musculus, UniProt P09055+Q00651). The experiment in a line: Saturation binding of [64Cu]-LLP2A to BPRα cells. Conditions: normalized to cellular protein, triplicate.
Chain of VLA-4 (integrin α4β1) on BPRα cells (Q00651 41-1039): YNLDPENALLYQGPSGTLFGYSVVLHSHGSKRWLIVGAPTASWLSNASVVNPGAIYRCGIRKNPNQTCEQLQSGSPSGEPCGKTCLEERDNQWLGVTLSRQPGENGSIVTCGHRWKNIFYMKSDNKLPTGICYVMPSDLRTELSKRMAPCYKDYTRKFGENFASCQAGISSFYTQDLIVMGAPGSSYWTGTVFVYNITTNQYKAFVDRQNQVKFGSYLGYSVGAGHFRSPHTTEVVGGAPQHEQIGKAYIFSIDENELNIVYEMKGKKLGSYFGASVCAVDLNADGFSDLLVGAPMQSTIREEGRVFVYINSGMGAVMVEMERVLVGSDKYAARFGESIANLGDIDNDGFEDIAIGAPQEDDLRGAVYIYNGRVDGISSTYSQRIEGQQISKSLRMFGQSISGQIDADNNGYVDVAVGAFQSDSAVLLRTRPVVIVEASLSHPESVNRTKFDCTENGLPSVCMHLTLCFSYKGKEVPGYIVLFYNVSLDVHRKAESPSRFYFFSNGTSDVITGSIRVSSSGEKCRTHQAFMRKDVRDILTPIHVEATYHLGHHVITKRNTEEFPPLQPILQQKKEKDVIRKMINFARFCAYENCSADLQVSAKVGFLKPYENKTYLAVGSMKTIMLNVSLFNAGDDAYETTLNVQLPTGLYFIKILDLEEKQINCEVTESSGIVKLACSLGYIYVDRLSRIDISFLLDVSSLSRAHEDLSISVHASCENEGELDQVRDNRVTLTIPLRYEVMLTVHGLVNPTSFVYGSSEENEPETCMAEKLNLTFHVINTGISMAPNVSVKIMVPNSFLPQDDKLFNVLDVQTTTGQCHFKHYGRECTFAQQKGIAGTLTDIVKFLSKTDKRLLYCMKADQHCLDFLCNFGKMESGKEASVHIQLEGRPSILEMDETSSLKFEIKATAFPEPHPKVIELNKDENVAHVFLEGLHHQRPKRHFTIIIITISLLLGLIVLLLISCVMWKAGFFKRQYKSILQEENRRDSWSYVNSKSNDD
Chain of VLA-4 (integrin α4β1) on BPRα cells (P09055 21-798): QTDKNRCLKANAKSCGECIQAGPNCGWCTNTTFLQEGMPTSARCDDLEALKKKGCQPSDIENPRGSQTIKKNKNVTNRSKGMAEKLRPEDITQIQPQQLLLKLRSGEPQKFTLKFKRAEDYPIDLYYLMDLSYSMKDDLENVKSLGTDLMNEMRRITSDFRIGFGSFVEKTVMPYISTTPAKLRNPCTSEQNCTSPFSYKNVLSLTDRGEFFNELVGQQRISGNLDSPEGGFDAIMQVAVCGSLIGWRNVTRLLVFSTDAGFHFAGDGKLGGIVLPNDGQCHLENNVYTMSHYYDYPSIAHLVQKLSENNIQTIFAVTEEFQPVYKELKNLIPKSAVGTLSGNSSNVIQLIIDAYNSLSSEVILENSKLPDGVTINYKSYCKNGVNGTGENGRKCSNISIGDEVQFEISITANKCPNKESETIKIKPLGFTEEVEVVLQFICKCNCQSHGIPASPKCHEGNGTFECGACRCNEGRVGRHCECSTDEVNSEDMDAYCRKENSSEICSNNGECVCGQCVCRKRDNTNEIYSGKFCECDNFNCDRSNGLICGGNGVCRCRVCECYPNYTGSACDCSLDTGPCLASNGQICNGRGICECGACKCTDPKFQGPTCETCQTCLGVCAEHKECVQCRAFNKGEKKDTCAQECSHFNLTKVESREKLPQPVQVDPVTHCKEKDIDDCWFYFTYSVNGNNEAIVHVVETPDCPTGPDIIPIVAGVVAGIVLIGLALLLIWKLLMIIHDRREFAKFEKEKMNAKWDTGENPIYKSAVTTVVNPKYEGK
Data set [5] deals with BPR cells (VLA-4−). The experiment in a line: Saturation binding of [64Cu]-LLP2A to BPR cells. The arrangement: species or system mouse.
Data set [6] deals with BPR cells (VLA-4−). As to the kind of experiment: [64Cu]-LLP2A internalization assay, BPR cells. Conditions: 15 min - 4 h at 37°C. The format is cell-based, mouse. A digest of the protocol: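 Cells (1 x 10^5/well, seeded 24 h) were held in DMEM/1% BSA/1 mM Mn2+. Blocked wells first had 10 μg unlabelled PEG4 peptide for 15 min at 37°C. Each well then received 0.44 MBq radiotracer (3.43 MBq/nmol) at 37°C for 15 min, 2 h or 4 h. Surface activity was stripped with 20 mM sodium acetate pH 4.0 (10 min). Lysates were γ-counted, corrected for background, block and decay, and normalised to protein; n=3.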

Data set [7] is described as follows: Biodistribution in BPR tumor-bearing mice. The format is in vivo, C57BL/6 mice. Conditions: both, C57BL/6, mouse, iv, 7.4 MBq, total radioactivity. A digest of the protocol: as §1

A word on the tissue uptake: it is the percentage of the injected dose found per gram of tissue.

“Also recorded” adds a separate entry of the source. Starred links: 1 amine or outer side, 2 acyl side, 3 side chain; linkers in the order of their positions; H or OH if unused. Non-standard residues stand in square brackets, D forms with d. Residues, ends and D or L forms follow the SMILES beside them. Groups on a side chain read outwards from the residue. *: point of attachment. Acryloyl(3-(3-pyridyl),E) = O=C(/C=C/c1cccnc1)*; X2 = O=C(CN1CCCN2CCN(CCCN(CP(=O)(O)O)CC2)CC1)*; X1 = O=C(Cc1ccc(N[*:1])cc1)[*:2]; Aad = N[C@@H](CCCC(=O)O)C(=O)O; NH(2-Me-phenyl) = Cc1ccccc1N*; PEG4 = NCCOCCOCCOCCOCCC(=O)O; Ac6c = NC1(C(=O)O)CCCCC1; CO = O=C([*:1])[*:2]

`Cc1ccccc1NC(=O)Nc1ccc(CC(=O)N[C@@H](CCCCNC(=O)/C=C/c2cccnc2)C(=O)N[C@@H](CCCC(=O)O)C(=O)NC2(C(=O)N[C@@H](CCCCNC(=O)CCOCCOCCOCCOCCNC(=O)CN3CCCN4CCN(CCCN(CP(=O)(O)O)CC4)CC3)C(N)=O)CCCCC2)cc1` [[^64Cu]-LLP2A, [^64Cu]-CB-TE1A1P-PEG4-LLP2A, metal not drawn] ({NH(2-Me-phenyl)-CO}-[X1]K(Acryloyl(3-(3-pyridyl),E))[Aad][Ac6c]K([PEG4-X2])-NH2; N-terminus and C-terminus assumed): the tissue uptake at 24 h in data set [1] (bone marrow) turned out to be 1.6 ± 0.5 %ID/g; in data set [1] (spleen), 6 ± 1.9 %ID/g; in data set [1] (thymus), 4.2 ± 4 %ID/g; in data set [1] (tumor), 2.8 ± 0.2 %ID/g; in data set [7] (spleen), 8.1 ± 4.4 %ID/g; in data set [7] (thymus), 3.5 ± 0.9 %ID/g. For the same compound, in data set [7] (tumor), the tissue uptake at 24 h was determined as 1.7 ± 0.2 %ID/g. In addition, the Bmax in data set [2] is given as 300 ± 4.5 fmol/mg; in data set [4], 145 ± 8.8 fmol/mg; in the data set with BPR cells (VLA-4−) [5] (model fit poor, R^2=0.0002), “not interpretable”. The “tumor uptake in BPRα relative to BPR (PET/CT)” value with s.c. BPR and BPRα tumors (4h post-injection, 7.4 MBq i.v., n=9 each, p=0.0021) is recorded as “significant increase”. Moreover, the “tumor-to-muscle ratio of BPRα vs. BPR (PET/CT SUV)” value in the data set on s.c. BPR and BPRα tumors (4h post-injection, n=9, p=0.0005) is listed as “significantly greater”. Besides, the “BPRα tumor uptake (PET/CT)” value in the data set on s.c. BPR and BPRα tumors (24h post-injection, n=9) is “remained detectable”. In data set [3] (human serum), the “stability in human serum” value is “stability in human serum”. Moreover, the “binding of the conjugate to plasma proteins” value in data set [3] is recorded as “negligible”. The “binding to BPR cells (saturation binding)” value with BPR cells (VLA-4−) [5] (1-100 nM tracer, on ice 2 h, blocked with LLP2A-PEG4) is given as “indeterminate binding; also recorded: no saturation occurs”. For the same compound, the internalization entry in the data set on BPR cells (VLA-4−) [6] was “undetectable”.

(Values after article PMC9183947 (Molecular imaging and biology, 2021).)
